miR122 inh: miR-122 inhibition in Huh7 cells; Huh7 miR-122 Renilla luciferase sensor, 48 h; neutral wells = 0, positive control = 100; activation (reporter increase), % at 12.5 µM; actives 0.3% (n = 340,000); AID 602342;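 active = mean replicate activation score at least 90 and every replicate individually at or above 90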;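 note: higher luciferase means less miR-122 activity so hits act as miR-122 inhibitors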
SR-BI HDL uptake: mouse SR-BI HDL lipid transfer inhibition. ldlA[mSR-BI] CHO cells, DiI-HDL uptake fluorescence, 3 h. inhibition, % at 12.5 µM. actives 0.96% (n = 320,000);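 active = mean replicate inhibition of at least 70% and a set share of replicates each scoring 70 or more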
Target sequence (Q61009 whole entry, looked up): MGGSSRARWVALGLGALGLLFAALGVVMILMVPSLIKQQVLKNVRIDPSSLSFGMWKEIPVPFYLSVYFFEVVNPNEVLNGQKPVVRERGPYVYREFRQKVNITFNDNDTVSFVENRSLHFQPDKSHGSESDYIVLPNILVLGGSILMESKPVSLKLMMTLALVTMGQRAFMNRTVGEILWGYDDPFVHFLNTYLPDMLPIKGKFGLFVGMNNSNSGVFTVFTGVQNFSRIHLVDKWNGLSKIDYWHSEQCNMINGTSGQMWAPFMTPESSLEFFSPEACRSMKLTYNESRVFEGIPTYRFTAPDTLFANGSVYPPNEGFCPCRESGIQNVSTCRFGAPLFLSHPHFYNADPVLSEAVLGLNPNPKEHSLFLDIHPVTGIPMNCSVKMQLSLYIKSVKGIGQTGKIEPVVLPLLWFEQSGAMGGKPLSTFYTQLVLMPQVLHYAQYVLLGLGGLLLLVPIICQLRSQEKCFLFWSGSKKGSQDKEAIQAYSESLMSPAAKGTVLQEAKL
CAL PDZ FP-1: inhibitors of human CAL PDZ peptide binding; Q9HD26; inhibition, % at 24.9 µM; purified CAL PDZ, TMR-peptide fluorescence polarization, 1 h; actives 0.92% (n = 300,000);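 active = mean inhibition of at least 30% with at least half of replicates also reaching 30%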
SR-BI DiI-HDL act: enhances SR-BI lipid uptake from DiI-HDL | CHO ldlA[mSR-BI] cells, DiI-HDL uptake fluorescence, 3 h; 100 = double the neutral-control signal | activation, % at 12.5 µM | actives 0.096% (n = 320,000) | AID 504775;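 active = mean replicate activation of at least 60% and every replicate at or above 60%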
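System: CHO ldlA[mSR-BI] cells / Medium: HEPES-buffered (25 mM, pH 7.4) F12 plus 0.5% BSA / Probe or stimulus: labelled HDL, 10 µg/mL / Doses: single compound concentration, delivered by pin transfer / Schedule: 3 h, 37 °C / Measured by: DiI fluorescence, bottom read / Measure: cell-associated DiI fluorescence as measure of HDL uptake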
CAL PDZ FP-2: human CAL PDZ-peptide interaction inhibition; inhibition, % at 20 µM; purified CAL PDZ, TMR-peptide fluorescence polarization, 1 h; Q9HD26; AID 504414; actives 0.02% (n = 330,000);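 active = highest replicate inhibition of at least 40%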
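Material: tagged CAL PDZ domain; buffer or medium: 25 mM sodium phosphate pH 7.4, 150 mM NaCl, TCEP, IgG, Thesit; compound dosing: single point, 20 µM; schedule: 1 h incubation at room temperature before polarization reading; measured by: FP readout, S and P plane fluorescence; read-out basis: percent inhibition from loss of millipolarization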
ARNT-TACC3 inh: ARNT/TACC3 interaction disruption; Q9Y6A5; AlphaScreen His-ARNT PAS-B/GST-TACC3 binding, luminescence; TACC3 fragment carries E629A point mutation; inhibition, % at 9.99 µM; actives 0.66% (n = 390,000); AID 623870;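 active = mean inhibition of replicates at least 50% and at least half of replicates each reaching 50%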
Numbers stand for hits; 0 = inactive; - = no result shown; + = active, no number; [ ] = dose if it differs, or a comment. The list is not random: actives were taken first. Their share in the collection is about 2.1%.

SMILES | miR122 inh | SR-BI HDL uptake | CAL PDZ FP-1 | SR-BI DiI-HDL act | CAL PDZ FP-2 | ARNT-TACC3 inh
Cc1ccccc1NS(=O)(=O)c1cc(C(=O)Nc2cccc(N(C)S(C)(=O)=O)c2)ccc1C | - | 71 | 0 | 0 | 0 | 0
O=C(Nc1ccccc1)N1C[C@H]2[C@@H](c3ccccc31)[C@@H](CO)N2C(=O)c1ccncc1 | 0 | - | - | - | - | -
CO[C@@H]1CN(C)C(=O)c2cc(NC(=O)C3CCOCC3)ccc2OC[C@@H](C)N(S(=O)(=O)c2ccc(Cl)cc2)C[C@H]1C | - | - | - | - | - | 0
COc1cc(NC(=S)NC(=O)c2ccc(C)cc2C)ccc1NC(=O)c1cccs1 | 0 | 0 | 0 | 0 | 0 | 0
CC(=O)c1sc(NC(=O)c2cc(-c3ccccc3)nn2-c2ccccc2)nc1C | 0 | 80 | 0 | 0 | 0 | -
CCC(=O)Nc1ccc2c(c1)C(=O)N(C)[C@H]1CC[C@H](CC(=O)O)O[C@@H]1CO2 | 0 | - | - | - | - | 0
CCN(CC)c1ccc2c(-c3ccc(S(=O)(=O)O)cc3S(=O)(=O)[O-])c3ccc(=[N+](CC)CC)cc-3oc2c1 | - | 0 | + | 0 | 171 | 0
Cc1ccc(-c2csc3nc4c5ccccc5c(NCCCN(C)C)nn4c(=O)c23)cc1 | 0 | 0 | - | 0 | 0 | 67
COc1cccc(S(=O)(=O)N[C@@H]2C=C[C@H](CC(=O)NCc3ccc(F)cc3)O[C@@H]2CO)c1 | - | - | - | - | - | 0
CCOc1cccc(-c2c(C(=O)N/N=C/c3sccc3C)nnn2-c2nonc2N)c1 | 0 | 0 | 0 | 0 | 0 | 0
CCCNC(=O)N[C@@H]1CC[C@@H](CCn2cc(-c3cccc(F)c3)nn2)O[C@H]1CO | - | - | - | - | - | 0
CC(C)(C)C(=O)NNC(=O)C1CC1(c1ccccc1)c1ccccc1 (stereo not drawn) | 0 | 0 | 35 | 0 | 0 | 0
CON/C=C(\C=Nc1ccc(Cl)cc1)c1ncc(C(F)(F)F)cc1Cl | 0 | 73 | - | 0 | 0 | 0
CO[C@@H]1CN(C)C(=O)c2cc(NC(=O)c3ccccc3F)ccc2OC[C@H](C)N(CC2CC2)C[C@@H]1C | - | - | - | - | - | 0
Cc1cc(=O)oc2c3c(cc(OCC(=O)N4CCC[C@H]4C(=O)O)c12)OC(C)(C)CC3 | 0 | 0 | 0 | 0 | 0 | 32
Cc1[nH]n(-c2ccccc2)c(=O)c1N=Nc1ccccc1O | - | 119.0 | 0 | 0 | - | 0
COc1cc(OC)c(C(=O)OCC(=O)Nc2nnc(-c3ccccc3)o2)cc1OC | 0 | 0 | 0 | 0 | 0 | 85
Cc1ccc(S(=O)(=O)Nc2cc3c4c(c2)C(C)C(=O)N4CCC3)cc1 (stereo not drawn) | 0 | 0 | 0 | 0 | 0 | 0
C[C@H](CO)N1C[C@H](C)[C@H](CN(C)C(=O)NC2CCCCC2)Oc2ccc(NC(=O)Nc3cccc4ccccc34)cc2CC1=O | 0 | - | - | - | - | 0
COC1=C(N)C(=O)c2nc(-c3nc(C(=O)O)c(C)c(-c4ccc(OC)c(OC)c4O)c3N)ccc2C1=O | - | 0 | - | 0 | - | 64.7
CCOC(=O)C1=C(CC)Nc2ccccc2N/C1=N\S(=O)(=O)c1cccc(C(C)=O)c1 | 0 | 0 | 55 | 0 | 0 | 0
Cc1cccc(-n2c(N)c(-c3nc4ccccc4n3C)c3nc4ccccc4nc32)c1 | - | 72.8 | 0 | 0 | 0 | 0
CC(=O)c1cccc(NC(=O)c2ccc(OCc3c(C)noc3C)cc2)c1 | 0 | 0 | - | 0 | 0 | 0
O=C(C[C@@H]1CC[C@@H]2[C@H](COC[C@@H](O)CN2C(=O)c2ccccc2F)O1)NCc1ccccc1 | 0 | - | - | - | - | 0
O=C(C[C@@H]1C[C@@H]2c3cc(NC(=O)Cc4ccncc4)ccc3O[C@@H]2[C@H](CO)O1)NCc1cccnc1 | 0 | - | - | - | - | 0
SMILES | miR122 inh | SR-BI HDL uptake | CAL PDZ FP-1 | SR-BI DiI-HDL act | CAL PDZ FP-2 | ARNT-TACC3 inh
O=C(NCc1nnc(SCC(=O)N2CCCCCC2)o1)c1ccccc1F | 0 | 0 | 0 | 0 | 0 | 0
O=C(c1cccc(F)c1)N1C[C@H]2[C@@H](c3ccccc31)[C@@H](CO)N2C(=O)c1ccc(F)cc1 | 192[16.7 µM] | - | - | - | - | 0
O=C1Nc2ccc(Br)cc2C12OCCO2 | - | - | 0 | - | 0 | 0
CCN(c1ccccc1)S(=O)(=O)c1ccc(C(=O)N(CCCN(C)C)c2nc3cc4c(cc3s2)OCO4)cc1 | - | 0 | 0 | 0 | 0 | 0
O=C(COc1ccccc1)Nc1nnc(-c2ccco2)o1 | 0 | 0 | 0 | 0 | 0 | 74
Nc1ccc(Oc2cccc(Oc3ccc(N)cc3)c2)cc1 | - | 0 | 39 | 0 | 0 | 0
COC(=O)/C(=C\Nc1ccc(Cl)cc1Cl)NC(=O)c1ccc(OC)cc1 | 0 | 83 | 0 | 0 | 0 | 0
C[C@H]1CCCCO[C@H](CN(C)S(=O)(=O)c2cn(C)cn2)[C@@H](C)CN([C@@H](C)CO)C(=O)c2cc(NC(=O)Nc3ccc(F)cc3)ccc2O1 | 0 | - | - | - | - | 0
C[C@H]1CN([C@@H](C)CO)C(=O)c2cccc(NC(=O)Nc3ccc(C(F)(F)F)cc3)c2O[C@@H]1CN(C)C(=O)Nc1ccc2c(c1)OCO2 | 0 | - | - | - | - | 0
CCc1ccc(-c2cc(C)no2)cc1S(=O)(=O)NCc1ccccc1OC | 109 | 0 | 0 | - | 0 | 0
CN(c1ccc(OCC(=O)N2CCC(C(N)=O)CC2)cc1)S(=O)(=O)c1cccs1 | 0 | 0 | 62 | 0 | 0 | 0
COCCN1C(=O)N(c2cccc(OC)c2)C(=O)C1CC(=O)Nc1ccc(OC)cc1 (stereo not drawn) | 0 | 0 | 0 | 0 | 0 | 0
CC(C)CNC(=S)NNC(=O)CC(C)O (stereo not drawn) | - | 0 | 77 | 0 | 0 | 0
O=C(NC(C(=O)c1ccccc1)c1ccccc1)c1ccccc1 (stereo not drawn) | - | 0 | 38.3 | 0 | 0 | 0
O=S(=O)(c1ccc(Cl)cc1)N1CCC2(CC1)OCCN2S(=O)(=O)c1cccs1 | 135.3 | 0 | - | 0 | 0 | 0
O=C(C[C@H]1C[C@@H]2c3cc(NC(=O)c4cccnc4)ccc3O[C@@H]2[C@H](CO)O1)NCc1cccc(F)c1 | 0 | - | - | - | - | 0
Cc1[nH]n(-c2nc(-c3ccc(Cl)cc3)cs2)c(=O)c1N=Nc1ccc(O)cc1 | 0 | 110.5 | 0 | 0 | 0 | -
CCOC(=O)C1=C(C)NC2=C(C(=O)CCC2)C1c1ccc(N(C)C)cc1 (stereo not drawn) | 0 | 0 | 0 | 0 | 0 | +
COc1ccc(S(=O)(=O)NCc2ccccc2)cc1Br | 192 | 0 | 0 | 0 | 0 | 0
CC(=O)Nc1ccc(SCC(=O)Nc2sccc2C#N)cc1 | 0 | 0 | 0 | 0 | 0 | 0
CC(=O)c1ccc(N2CCN(S(=O)(=O)c3ccc4c(c3)CC(C)N4C(=O)C3CC3)CC2)cc1 (stereo not drawn) | 0 | 0 | 72 | 0 | 0 | 0
CC(C)C(NC(=O)C12CC3CC(CC(C3)C1)C2)C(=O)N/N=C/C1=C(N2CCOCC2)C(=C\c2ccc([N+](=O)[O-])cc2)/CC1 (stereo not drawn) | - | 99 | 0 | 0 | 0 | -

Assay outcomes as filed in PubChem.
